According to ChEMBL document CHEMBL4354826, “Structure-Based Discovery of SD-36 as a Potent, Selective, and Efficacious PROTAC Degrader of STAT3 Protein” (J Med Chem, 2019):
Active and inactive are the calls of the source. The rule behind the calls is not given here.

Experiments:
[1] = target: T1, Protein cereblon/Signal transducer and activator of transcription 1-alpha/beta (Homo sapiens) (UniProt P42224+Q96SW2); test: Protac activity at CRBN/STAT1 in human SUDHL1 cells assessed as degradation of STAT1 at 0.01 to 10 uM incubated for 18 hrs by Western blot analysis; type: cell-based
In short: (§1)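 SU-DHL-1 cells treated 18 h with test compound at 0.01–10 μM, or control compounds at 10 μM. Lysates separated by SDS–PAGE, transferred to PVDF, blocked 1 h in 5% blocker/TBST, probed for each STAT protein, and detected by chemiluminescence.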

[2] = target: Protein cereblon/Signal transducer and activator of transcription 3 (Homo sapiens, UniProt P40763+Q96SW2); test: Protac activity at CRBN/STAT3 in human MOLM16 cells assessed as degradation of STAT3 incubated for 4 hrs by Western blot analysis; type: cell-based
In short: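 Molm-16 cells treated 4 h with serially diluted compound. Lysates immunoblotted (SDS–PAGE, PVDF, 5% blocker/TBST, chemiluminescence) for total STAT3 and pSTAT3 Y705. DC50 taken as the concentration reducing total STAT3 by 50%.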

[3] = target: Protein cereblon/Signal transducer and activator of transcription 4 (Homo sapiens) (UniProt Q96SW2+Q14765); test: Protac activity at CRBN/STAT4 in human MOLM16 cells assessed as degradation of STAT4 at 0.01 to 10 uM incubated for 4 hrs by Western blot analysis; type: cell-based
In short: (§2)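 Molm-16 cells treated 4 h with test compound at 0.01–10 μM, or control compounds at 10 μM. Lysates separated by SDS–PAGE, transferred to PVDF, blocked 1 h in 5% blocker/TBST, probed for each STAT protein, and detected by chemiluminescence.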

Homo sapiens [4] = species: Homo sapiens; test: Selectivity index, ratio of protac activity at CRBN/STAT5A in human MOLM16 cells to protac activity at CRBN/STAT3 in human MOLM16 cells; type: cell-based
In short: (§3)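 Molm-16 cells treated 4 h with compound at 0.01–10 μM, or controls at 10 μM. Western blot of lysates: SDS–PAGE, PVDF, 1 h block in 5% blocker/TBST, primary and secondary antibodies, chemiluminescent detection. STAT1, -2, -4, -5A/B and -6 levels read against STAT3 to give degradation selectivity.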

Homo sapiens [5] = species: Homo sapiens; test: Selectivity index, ratio of protac activity at CRBN/STAT1 in human SUDHL1 cells to protac activity at CRBN/STAT3 in human SUDHL1 cells; type: cell-based
In short: (§4)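 SU-DHL-1 cells treated 18 h with compound at 0.01–10 μM, or controls at 10 μM. Immunoblotting used SDS–PAGE, PVDF transfer, 1 h block in 5% blocker/TBST, primary and secondary antibodies and chemiluminescence. Levels of other STAT family members compared with STAT3 to express degradation selectivity.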

Homo sapiens [6] = species: Homo sapiens; test: Selectivity index, ratio of protac activity at CRBN/STAT2 in human MOLM16 cells to protac activity at CRBN/STAT3 in human MOLM16 cells; type: cell-based; in short: as §3
Homo sapiens [7] = species: Homo sapiens; test: Selectivity index, ratio of protac activity at CRBN/STAT5B in human SUDHL1 cells to protac activity at CRBN/STAT3 in human SUDHL1 cells; type: cell-based; in short: as §4
Mus musculus [8] = test: In vivo degradation of STAT3 in CD1 mouse at 25 mg/kg, iv measured upto 48 hrs by Western blot analysis; type: functional, organism-based
In short: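 Female CD-1 mice given a single intravenous dose in 10% PEG400 + 90% PBS, or vehicle. Euthanized at set time points. Spleen harvested and lysates immunoblotted for STAT3.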

[9] = target: Protein cereblon/Signal transducer and activator of transcription 6 (Homo sapiens) (UniProt P42226+Q96SW2); test: Protac activity at CRBN/STAT6 in human SUDHL1 cells assessed as degradation of STAT6 at 0.01 to 10 uM incubated for 18 hrs by Western blot analysis; type: cell-based; in short: as §1
[10] = target: Protein cereblon/Signal transducer and activator of transcription 5A (Homo sapiens) (UniProt P42229+Q96SW2); test: Protac activity at CRBN/STAT5A in human MOLM16 cells assessed as degradation of STAT5A at 0.01 to 10 uM incubated for 4 hrs by Western blot analysis; type: cell-based; in short: as §2
Mus musculus [11] = test: In vivo degradation of STAT3 in SCID mouse xenografted with MOLM-16 cells at 50 mg/kg, iv measured upto 72 hrs by Western blot analysis relative to control; type: functional
In short: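 SCID mice bearing subcutaneous Molm-16 tumors (3 × 10^6 cells in Matrigel; treated at ~150 mm3) given a single intravenous dose in 10% PEG400 + 90% PBS, or vehicle. Tumors harvested at time points. Lysates immunoblotted for total STAT3 and pSTAT3 Y705, compared with vehicle control.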

[12] = target: T2, Signal transducer and activator of transcription 1-alpha/beta (Homo sapiens, UniProt P42224); test: Binding affinity to recombinant human His/SUMO-tagged STAT1 (132 to 713 residues) expressed in Escherichia coli Rosetta (DE3) incubated for 1 hr by fluorescence polarization assay
T2 sequence (P42224 whole entry): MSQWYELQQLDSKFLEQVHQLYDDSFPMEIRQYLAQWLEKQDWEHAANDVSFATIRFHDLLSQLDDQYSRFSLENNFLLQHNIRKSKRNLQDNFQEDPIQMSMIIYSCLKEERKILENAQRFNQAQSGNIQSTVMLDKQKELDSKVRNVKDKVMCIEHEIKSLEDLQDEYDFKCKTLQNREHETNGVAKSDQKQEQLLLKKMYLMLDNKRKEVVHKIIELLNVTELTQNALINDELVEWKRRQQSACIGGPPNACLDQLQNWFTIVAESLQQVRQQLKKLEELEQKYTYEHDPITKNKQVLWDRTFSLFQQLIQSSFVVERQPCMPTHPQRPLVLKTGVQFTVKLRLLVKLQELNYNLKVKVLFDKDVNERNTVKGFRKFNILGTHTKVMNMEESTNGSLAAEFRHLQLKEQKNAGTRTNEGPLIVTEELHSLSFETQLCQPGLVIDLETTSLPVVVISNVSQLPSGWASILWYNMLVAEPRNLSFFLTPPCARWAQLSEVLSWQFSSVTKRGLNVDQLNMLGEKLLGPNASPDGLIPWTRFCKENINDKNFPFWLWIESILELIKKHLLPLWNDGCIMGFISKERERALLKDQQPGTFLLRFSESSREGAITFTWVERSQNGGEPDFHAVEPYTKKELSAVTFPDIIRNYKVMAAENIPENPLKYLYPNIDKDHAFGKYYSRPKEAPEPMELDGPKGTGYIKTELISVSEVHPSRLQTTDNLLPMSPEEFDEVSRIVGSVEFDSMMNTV

[13] = target: T1, Protein cereblon/Signal transducer and activator of transcription 1-alpha/beta (Homo sapiens); test: Protac activity at CRBN/STAT1 in human MOLM16 cells assessed as degradation of STAT1 at 0.01 to 10 uM incubated for 4 hrs by Western blot analysis; type: cell-based; in short: as §2
Homo sapiens [14] = species: Homo sapiens; test: Selectivity index, ratio of protac activity at CRBN/STAT4 in human SUDHL1 cells to protac activity at CRBN/STAT3 in human SUDHL1 cells; type: cell-based; in short: as §4
Homo sapiens [15] = species: Homo sapiens; test: Selectivity index, ratio of protac activity at CRBN/STAT6 in human MOLM16 cells to protac activity at CRBN/STAT3 in human MOLM16 cells; type: cell-based; in short: as §3

Sequence of Protein cereblon/Signal transducer and activator of transcription 6 (Homo sapiens) (P42226 2-847 limits assumed): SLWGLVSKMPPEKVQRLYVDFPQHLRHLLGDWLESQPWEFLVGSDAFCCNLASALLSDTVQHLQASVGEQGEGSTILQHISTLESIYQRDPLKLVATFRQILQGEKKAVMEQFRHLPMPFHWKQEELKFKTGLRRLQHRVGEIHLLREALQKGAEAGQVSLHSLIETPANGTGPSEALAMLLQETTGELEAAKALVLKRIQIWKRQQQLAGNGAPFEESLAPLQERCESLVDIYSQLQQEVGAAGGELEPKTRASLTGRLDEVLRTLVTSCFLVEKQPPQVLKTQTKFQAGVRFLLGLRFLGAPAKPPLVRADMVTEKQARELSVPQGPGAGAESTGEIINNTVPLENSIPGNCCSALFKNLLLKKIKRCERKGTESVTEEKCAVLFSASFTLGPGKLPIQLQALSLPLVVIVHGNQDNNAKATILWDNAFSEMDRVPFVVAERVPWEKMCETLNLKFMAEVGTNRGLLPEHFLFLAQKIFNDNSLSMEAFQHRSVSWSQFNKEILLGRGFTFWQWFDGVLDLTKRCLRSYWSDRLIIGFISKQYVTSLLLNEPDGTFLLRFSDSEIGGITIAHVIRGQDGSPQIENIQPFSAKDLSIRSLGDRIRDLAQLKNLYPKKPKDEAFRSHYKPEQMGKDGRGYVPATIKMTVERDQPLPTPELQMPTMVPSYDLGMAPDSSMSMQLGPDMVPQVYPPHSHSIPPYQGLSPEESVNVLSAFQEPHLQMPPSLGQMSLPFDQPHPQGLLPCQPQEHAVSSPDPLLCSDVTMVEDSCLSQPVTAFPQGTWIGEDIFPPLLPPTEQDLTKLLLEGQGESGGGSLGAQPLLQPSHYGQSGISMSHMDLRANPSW
Sequence of Protein cereblon/Signal transducer and activator of transcription 6 (Homo sapiens) (Q96SW2 whole entry partner): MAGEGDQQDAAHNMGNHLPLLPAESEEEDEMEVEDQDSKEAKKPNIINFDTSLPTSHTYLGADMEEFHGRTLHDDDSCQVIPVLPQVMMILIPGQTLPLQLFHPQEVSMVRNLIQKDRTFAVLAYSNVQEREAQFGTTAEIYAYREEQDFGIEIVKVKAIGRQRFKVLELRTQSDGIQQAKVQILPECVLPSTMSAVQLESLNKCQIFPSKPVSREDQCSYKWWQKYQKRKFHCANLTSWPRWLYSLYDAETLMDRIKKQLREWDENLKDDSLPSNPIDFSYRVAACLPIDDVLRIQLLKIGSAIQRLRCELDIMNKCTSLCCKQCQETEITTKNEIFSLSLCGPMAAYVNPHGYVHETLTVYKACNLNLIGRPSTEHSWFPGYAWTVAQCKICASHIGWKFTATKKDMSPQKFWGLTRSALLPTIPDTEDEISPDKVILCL
Sequence of Protein cereblon/Signal transducer and activator of transcription 4 (Homo sapiens) (Q14765 whole entry, looked up): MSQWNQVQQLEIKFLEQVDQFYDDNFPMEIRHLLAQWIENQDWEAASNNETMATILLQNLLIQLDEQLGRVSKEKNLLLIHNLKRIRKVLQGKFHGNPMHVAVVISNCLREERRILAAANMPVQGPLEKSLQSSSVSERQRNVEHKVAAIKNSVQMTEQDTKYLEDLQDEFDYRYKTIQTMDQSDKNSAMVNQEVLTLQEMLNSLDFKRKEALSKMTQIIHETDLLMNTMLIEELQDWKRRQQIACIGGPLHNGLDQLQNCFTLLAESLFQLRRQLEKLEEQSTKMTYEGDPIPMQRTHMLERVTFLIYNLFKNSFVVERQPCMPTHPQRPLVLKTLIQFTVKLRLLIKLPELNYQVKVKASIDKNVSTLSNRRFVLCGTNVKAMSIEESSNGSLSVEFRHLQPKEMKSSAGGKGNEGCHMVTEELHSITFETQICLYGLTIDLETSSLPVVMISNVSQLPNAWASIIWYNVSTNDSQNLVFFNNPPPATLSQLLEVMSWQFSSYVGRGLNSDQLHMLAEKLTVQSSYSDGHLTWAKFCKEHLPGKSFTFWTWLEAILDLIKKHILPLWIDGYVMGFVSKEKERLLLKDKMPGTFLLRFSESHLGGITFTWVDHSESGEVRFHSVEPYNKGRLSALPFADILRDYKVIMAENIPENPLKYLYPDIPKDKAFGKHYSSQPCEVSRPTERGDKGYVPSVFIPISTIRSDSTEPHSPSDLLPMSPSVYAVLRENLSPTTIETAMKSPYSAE
Sequence of Protein cereblon/Signal transducer and activator of transcription 4 (Homo sapiens) (Q96SW2 whole entry, looked up): as the sequence (Q96SW2 whole entry partner) above
Sequence of Protein cereblon/Signal transducer and activator of transcription 5A (Homo sapiens) (P42229 whole entry, looked up): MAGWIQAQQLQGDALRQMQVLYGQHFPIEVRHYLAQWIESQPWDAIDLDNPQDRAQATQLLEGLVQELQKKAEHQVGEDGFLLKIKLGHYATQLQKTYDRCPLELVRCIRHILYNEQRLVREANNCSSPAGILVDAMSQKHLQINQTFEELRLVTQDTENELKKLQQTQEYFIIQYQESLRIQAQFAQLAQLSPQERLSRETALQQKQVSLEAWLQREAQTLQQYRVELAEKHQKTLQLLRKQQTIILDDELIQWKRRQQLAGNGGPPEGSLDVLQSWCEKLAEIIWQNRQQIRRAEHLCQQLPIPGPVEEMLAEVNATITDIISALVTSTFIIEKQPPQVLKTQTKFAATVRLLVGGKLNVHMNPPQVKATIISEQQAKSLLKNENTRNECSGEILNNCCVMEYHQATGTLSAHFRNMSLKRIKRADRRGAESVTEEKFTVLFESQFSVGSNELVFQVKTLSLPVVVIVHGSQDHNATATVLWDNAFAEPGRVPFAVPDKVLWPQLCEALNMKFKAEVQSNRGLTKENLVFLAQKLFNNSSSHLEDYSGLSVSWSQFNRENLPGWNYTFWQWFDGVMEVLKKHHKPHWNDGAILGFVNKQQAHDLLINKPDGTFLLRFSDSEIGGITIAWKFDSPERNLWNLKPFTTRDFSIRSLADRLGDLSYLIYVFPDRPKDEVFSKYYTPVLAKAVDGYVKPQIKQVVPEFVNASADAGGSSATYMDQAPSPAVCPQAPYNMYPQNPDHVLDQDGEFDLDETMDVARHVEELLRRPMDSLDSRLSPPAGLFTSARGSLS
Sequence of Protein cereblon/Signal transducer and activator of transcription 5A (Homo sapiens) (Q96SW2 whole entry, looked up): as the sequence (Q96SW2 whole entry partner) above
Sequence of Protein cereblon/Signal transducer and activator of transcription 3 (P40763 whole entry): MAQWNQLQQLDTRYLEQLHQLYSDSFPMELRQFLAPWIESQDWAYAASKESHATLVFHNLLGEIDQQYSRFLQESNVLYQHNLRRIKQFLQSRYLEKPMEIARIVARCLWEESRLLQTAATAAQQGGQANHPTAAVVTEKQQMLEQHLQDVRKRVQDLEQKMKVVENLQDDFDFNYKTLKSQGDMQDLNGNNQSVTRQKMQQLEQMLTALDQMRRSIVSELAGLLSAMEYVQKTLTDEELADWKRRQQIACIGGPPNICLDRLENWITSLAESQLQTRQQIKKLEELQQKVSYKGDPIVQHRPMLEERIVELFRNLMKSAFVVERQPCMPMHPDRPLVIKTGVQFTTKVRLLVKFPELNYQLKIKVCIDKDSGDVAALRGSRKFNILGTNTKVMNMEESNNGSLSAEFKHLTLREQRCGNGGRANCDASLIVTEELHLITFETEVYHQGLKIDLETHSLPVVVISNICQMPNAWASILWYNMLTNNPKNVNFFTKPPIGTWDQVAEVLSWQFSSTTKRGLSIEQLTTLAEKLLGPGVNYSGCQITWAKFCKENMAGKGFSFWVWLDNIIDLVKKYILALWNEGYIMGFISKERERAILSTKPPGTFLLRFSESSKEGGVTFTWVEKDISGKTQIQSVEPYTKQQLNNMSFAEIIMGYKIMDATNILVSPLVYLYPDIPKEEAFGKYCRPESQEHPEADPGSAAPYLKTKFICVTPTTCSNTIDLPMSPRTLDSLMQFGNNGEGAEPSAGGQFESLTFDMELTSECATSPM
Sequence of Protein cereblon/Signal transducer and activator of transcription 3 (Q96SW2 whole entry): as the sequence (Q96SW2 whole entry partner) above

NC(=O)CC[C@H](NC(=O)[C@@H]1CC[C@@H]2CCN(C(=O)CCCCCC#Cc3cccc4c3CN(C3CCC(=O)NC3=O)C4=O)C[C@H](NC(=O)c3cc4cc(C(F)(F)P(=O)(O)O)ccc4[nH]3)C(=O)N21)C(=O)NC(c1ccccc1)c1ccccc1 (stereo not given in full)
Activity [1]: inactive
DC50 [2]: 60 nM
Activity [3]: inactive
Ratio (Homo sapiens [4]): > 100
Ratio (Homo sapiens [5]): > 100
Ratio (Homo sapiens [6]): > 100
Ratio (Homo sapiens [7]): > 100
Activity (Mus musculus [8]): Active
Activity [9]: inactive
Activity [10]: inactive
Activity (Mus musculus [11]): >95%
Kd [12]: 1000 nM
Activity [13]: inactive
Ratio (Homo sapiens [14]): > 100
Ratio (Homo sapiens [15]): > 100
